Results as given in ChEMBL document CHEMBL1131429, “Nitrogen-carbon-linked (azolylphenyl)oxazolidinones with potent antibacterial activity against the fastidious gram-negative organisms Haemophilus influenzae and Moraxella catarrhalis” (J Med Chem, 1998).
Values after ≈ are worked out from the molar mass of the structure shown.

How the values were obtained:
Enterococcus faecalis = experiment: The compound was evaluated for its anti-bacterial activity against Enterococcus faecalis UC 9217; assay type: functional
How it was run: (§1)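 MICs were determined by standard agar dilution against a panel of Gram-positive and Gram-negative isolates.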

Haemophilus influenzae = experiment: The compound was evaluated for its anti-bacterial activity against Haemophilus influenzae UC 30063; assay type: functional; how it was run: as §1
Staphylococcus aureus [1] = experiment: The compound was evaluated for its control effective dose against Staphylococcus aureus UC 9213; assay type: functional
Moraxella catarrhalis = experiment: The compound was evaluated for its anti-bacterial activity against Moraxella catarrhalis UC 30610; assay type: functional; how it was run: as §1
Streptococcus pneumoniae [2] = experiment: The compound was evaluated for its anti-bacterial activity against Streptococcus pneumoniae UC 9912; assay type: functional; how it was run: as §1
Staphylococcus aureus [3] = experiment: The compound was evaluated for its effective dose against Staphylococcus aureus UC 9213; assay type: functional
Staphylococcus aureus [4] = experiment: The compound was evaluated for its anti-bacterial activity against methicillin susceptible Staphylococcus aureus; assay type: functional
How it was run: (§2)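 MIC determined in vitro by standard agar dilution against bacterial isolates.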

[5] = tested on: Staphylococcus epidermidis; experiment: The compound was evaluated for its anti-bacterial activity against methicillin resistant Staphylococcus epidermidis; assay type: functional; how it was run: as §2
Staphylococcus aureus [6] = experiment: The compound was evaluated for its anti-bacterial activity against methicillin resistant Staphylococcus aureus; assay type: functional; how it was run: as §2
Rattus norvegicus [7] = experiment: Dawley rats 9.9 mg/kg when taken intravenously; assay type: functional; details: route intravenous
How it was run: (§3)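 Single intravenous or oral doses were given to male Sprague-Dawley rats (n = 3), with plasma sampled to give Cmax and tmax. Vss was calculated as dose·AUMC/AUC², clearance as dose/AUC, and F as (AUC/dose)po/(AUC/dose)iv × 100, assuming linear PK. t1/2β is the harmonic mean terminal half-life. The oral entries show the iv half-life because the po half-life was not calculable.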

[8] = Cmax was evaluated in male Dawley rats at a dose of 9.9 mg/kg when taken intravenously; assay type: ADME, organism-based; parameters: dose 9.9 mg/kg, route intravenous; details: Sprague-Dawley, rat, in vivo, iv; how it was run: as §3
Streptococcus pneumoniae [9] = experiment: The compound was evaluated for its control effective dose against Streptococcus pneumoniea UC 15087; assay type: functional
Rattus norvegicus [10] = experiment: Dawley rats at a dose of 42.9 mg/kg when taken peroral; assay type: functional; details: route oral; how it was run: as §3
Streptococcus pneumoniae [11] = experiment: The compound was evaluated for its effective dose against Streptococcus pneumoniea UC 15087; assay type: functional
Rattus norvegicus [12] = experiment: tmax was evaluated in male Dawley rats at a dose of 42.9 mg/kg when taken perorally; assay type: functional, organism-based; parameters: dose 42.9 mg/kg; how it was run: as §3
[13] = Absolute oral bioavailability was evaluated n male Dawley rats at a dose of 42.9 mg/kg when taken peroral; assay type: ADME, organism-based; details: Sprague-Dawley, rat, in vivo; how it was run: as §3
[14] = steady-state volume of distribution was evaluated in male Dawley rats; assay type: ADME, organism-based; details: Sprague-Dawley, rat, in vivo, read-out: Vss; how it was run: as §3
[15] = terminal disposition half-life was evaluated in male Dawley rats at 9.9 mg/kg when taken intravenously; assay type: ADME, organism-based; parameters: dose 9.9 mg/kg, route intravenous; details: Sprague-Dawley, rat, in vivo, iv; how it was run: as §3
[16] = Cmax was evaluated in male Dawley rats at a dose of 42.9 mg/kg when taken perorally; assay type: ADME, organism-based; parameters: dose 42.9 mg/kg, route oral; details: Sprague-Dawley, rat, in vivo, po; how it was run: as §3
[17] = terminal disposition half-life was evaluated in male Dawley rats at a dose of 42.9 mg/kg when taken peroral; assay type: ADME, organism-based; parameters: dose 42.9 mg/kg, route oral; details: Sprague-Dawley, rat, in vivo, po; how it was run: as §3
[18] = tmax was evaluated in male Dawley rats at a dose of 46.8 mg/kg when taken perorally; assay type: ADME, organism-based; parameters: dose 46.8 mg/kg, route oral; details: Sprague-Dawley, rat, in vivo, po; how it was run: as §3
[19] = Steady-state volume of distribution was evaluated in male Dawley rats at a dose of 9.0 mg/kg when taken intravenously; assay type: ADME, organism-based; parameters: dose 9 mg/kg, route intravenous; details: Sprague-Dawley, rat, in vivo, iv, read-out: Vss; how it was run: as §3
[20] = terminal disposition half-life was evaluated in male Dawley rats at a dose of 46.8 mg/kg when taken peroral; assay type: ADME, organism-based; parameters: dose 46.8 mg/kg, route oral; details: Sprague-Dawley, rat, in vivo, po; how it was run: as §3
[21] = terminal disposition half-life was evaluated in male Dawley rats at a dose of 9.0 mg/kg when taken intravenously; assay type: ADME, organism-based; parameters: dose 9 mg/kg, route intravenous; details: Sprague-Dawley, rat, in vivo, iv; how it was run: as §3
Rattus norvegicus [22] = experiment: Dawley rats at a dose of 46.8 mg/kg when taken peroral; assay type: functional; details: route oral; how it was run: as §3
[23] = Cmax was evaluated in male Dawley rats at a dose of 46.8 mg/kg when taken perorally; assay type: ADME, organism-based; parameters: dose 46.8 mg/kg, route oral; details: Sprague-Dawley, rat, in vivo, po; how it was run: as §3
[24] = Absolute oral bioavailability was evaluated n male Dawley rats at a dose of 46.8 mg/kg when taken peroral; assay type: ADME, organism-based; details: Sprague-Dawley, rat, in vivo; how it was run: as §3
[25] = Cmax was evaluated in male Dawley rats at a dose of 9.0 mg/kg when taken intravenously; assay type: ADME, organism-based; parameters: dose 9 mg/kg, route intravenous; details: Sprague-Dawley, rat, in vivo, iv; how it was run: as §3
Rattus norvegicus [26] = experiment: Dawley rats at a dose of 9.0 mg/kg when taken intravenously; assay type: functional; details: route intravenous; how it was run: as §3
Rattus norvegicus [27] = experiment: tmax was evaluated in male Dawley rats at a dose of 25 mg/kg when taken perorally; assay type: functional, organism-based; parameters: dose 25 mg/kg
[28] = Cmax was evaluated in male Dawley rats at a dose of 25 mg/kg when taken perorally; assay type: ADME, organism-based; parameters: dose 25 mg/kg, route oral; details: Sprague-Dawley, rat, in vivo, po
Rattus norvegicus [29] = experiment: Dawley rats at a dose of 10 mg/kg when taken intravenously; assay type: functional; details: route intravenous
[30] = Steady-state volume distribution was evaluated in male Dawley rats at a dose of 10 mg/kg when taken intravenously; assay type: ADME, organism-based; parameters: dose 10 mg/kg, route intravenous; details: Sprague-Dawley, rat, in vivo, iv, read-out: Vss

Compound	MIC (Enterococcus faecalis) [µg/mL]	MIC (Haemophilus influenzae) [µg/mL]	ED50 (Staphylococcus aureus [1]) [mg/kg/day]	MIC (Moraxella catarrhalis) [µg/mL]	MIC (Streptococcus pneumoniae [2]) [µg/mL]	ED50 (Staphylococcus aureus [3]) [mg/kg/day]	MIC (Staphylococcus aureus [4]) [µg/mL]	MIC [5] [µg/mL]	MIC (Staphylococcus aureus [6]) [µg/mL]	further results
CC(=O)NC[C@H]1CN(c2ccc(-n3ccc(C=O)c3)c(F)c2)C(=O)O1	0.25 (≈ 0.724 µM)	2 (≈ 5.79 µM)	1.7	1 (≈ 2.9 µM)	< 0.125	>20	0.25 (≈ 0.724 µM)	< 0.125	0.25 (≈ 0.724 µM)	
CC(=O)NC[C@H]1CN(c2ccc(-n3ccc(C#N)c3)c(F)c2)C(=O)O1	0.25 (≈ 0.73 µM)	4 (≈ 11.7 µM)	4	1 (≈ 2.92 µM)	< 0.125	1.9	0.5 (≈ 1.46 µM)	< 0.125	0.25 (≈ 0.73 µM)	CL/F (Rattus norvegicus [7]): 1.18 mL/min/kg; Cmax [8]: 26.1 µM; ED50 (Streptococcus pneumoniae [9]): 1.4 mg/kg/day; CL/F (Rattus norvegicus [10]): 1.43 mL/min/kg; ED50 (Streptococcus pneumoniae [11]): 0.6 mg/kg/day; Tmax (Rattus norvegicus [12]): 10 h; bioavailability [13]: 92%; Vd [14]: 0.52 L/kg; half-life [15]: 5.15 h; Cmax [16]: 31 µM; half-life [17]: 5.14 h
CC(=O)NC[C@H]1CN(c2ccc(-n3cc(C#N)cn3)c(F)c2)C(=O)O1	0.5 (≈ 1.46 µM)	4 (≈ 11.7 µM)	3.3	2 (≈ 5.83 µM)	< 0.125	1.2	0.5 (≈ 1.46 µM)	< 0.125	0.5 (≈ 1.46 µM)	Tmax [18]: 4 h; ED50 (Streptococcus pneumoniae [9]): 3.2 mg/kg/day; ED50 (Streptococcus pneumoniae [11]): 0.35 mg/kg/day; Vd [19]: 0.43 L/kg; half-life [20]: 5.35 h; half-life [21]: 5.35 h; CL/F (Rattus norvegicus [22]): 1.25 mL/min/kg; Cmax [23]: 29.4 µM; bioavailability [24]: 80%; Cmax [25]: 29.2 µM; CL/F (Rattus norvegicus [26]): 1.04 mL/min/kg
CN[C@H](CC(C)C)C(=O)N[C@H]1C(=O)N[C@@H](CC(N)=O)C(=O)N[C@H]2C(=O)N[C@H]3C(=O)N[C@H](C(=O)N[C@H](C(=O)O)c4cc(O)cc(O)c4-c4cc3ccc4O)[C@H](O)c3ccc(c(Cl)c3)Oc3cc2cc(c3O[C@@H]2O[C@H](CO)[C@@H](O)[C@H](O)[C@H]2O[C@H]2C[C@](C)(N)[C@H](O)[C@H](C)O2)Oc2ccc(cc2Cl)[C@H]1O [VANCOMYCIN]		> 32		> 32	0.5 (≈ 0.345 µM)					
CC(=O)NC[C@H]1CN(c2ccc(-n3cc(C(N)=O)cn3)c(F)c2)C(=O)O1	> 16	> 16		> 16	0.5 (≈ 1.38 µM)		> 16	4 (≈ 11.1 µM)		
CC(=O)NC[C@H]1CN(c2ccc(N3CCN(C(=O)CO)CC3)c(F)c2)C(=O)O1 [EPEREZOLID]	2 (≈ 5.07 µM)	16 (≈ 40.6 µM)		8 (≈ 20.3 µM)	0.5 (≈ 1.27 µM)		4 (≈ 10.1 µM)	0.5 (≈ 1.27 µM)	1 (≈ 2.54 µM)	
CC(=O)NC[C@H]1CN(c2ccc(-n3ccc(/C=N\O)c3)c(F)c2)C(=O)O1	0.5 (≈ 1.39 µM)	4 (≈ 11.1 µM)	2.6	1 (≈ 2.78 µM)	< 0.125	5.5	1 (≈ 2.78 µM)	0.25 (≈ 0.694 µM)	0.5 (≈ 1.39 µM)	
CCOC(=O)c1cnn(-c2ccc(N3C[C@H](CNC(C)=O)OC3=O)cc2F)c1	4 (≈ 10.2 µM)	> 16		> 16	1 (≈ 2.56 µM)		4 (≈ 10.2 µM)	2 (≈ 5.12 µM)	4 (≈ 10.2 µM)	
CC(=O)NC[C@H]1CN(c2ccc(N3CCOCC3)c(F)c2)C(=O)O1 [LINEZOLID]		16 (≈ 47.4 µM)		8 (≈ 23.7 µM)				1 (≈ 2.96 µM)		Tmax (Rattus norvegicus [27]): 0.3 h; Cmax [28]: 15.8 µM; CL/F (Rattus norvegicus [29]): 10.5 mL/min/kg; Vd [30]: 0.72 L/kg
